Measurements published in ChEMBL document CHEMBL2057109, “Synthesis, biological evaluation, and molecular docking studies of 2,5-substituted-1,4-benzoquinone as novel urease inhibitors” (Bioorg Med Chem, 2012).
The source made the active and inactive calls. The rule behind the calls is not given here.

Experiments:
[1] = molecular target: Urease subunit alpha/Urease subunit beta (Helicobacter pylori (strain ATCC 700392 / 26695) (Campylobacterpylori)) (UniProt P69996+P14916); assay: Inhibition of Helicobacter pylori urease assessed as ammonia production at 100 uM preincubated for 3 hrs measured by indophenol method
Chain of Urease subunit alpha/Urease subunit beta (Helicobacter pylori (strain ATCC 700392 / 26695) (Campylobacterpylori)) (P14916 whole entry, looked up): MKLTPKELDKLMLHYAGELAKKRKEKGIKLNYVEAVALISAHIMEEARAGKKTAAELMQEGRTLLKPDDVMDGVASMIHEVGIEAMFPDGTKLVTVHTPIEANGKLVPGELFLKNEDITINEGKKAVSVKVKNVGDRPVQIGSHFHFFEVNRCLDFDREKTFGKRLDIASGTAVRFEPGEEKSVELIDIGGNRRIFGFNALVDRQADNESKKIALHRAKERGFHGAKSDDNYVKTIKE
Chain of Urease subunit alpha/Urease subunit beta (Helicobacter pylori (strain ATCC 700392 / 26695) (Campylobacterpylori)) (P69996 whole entry, looked up): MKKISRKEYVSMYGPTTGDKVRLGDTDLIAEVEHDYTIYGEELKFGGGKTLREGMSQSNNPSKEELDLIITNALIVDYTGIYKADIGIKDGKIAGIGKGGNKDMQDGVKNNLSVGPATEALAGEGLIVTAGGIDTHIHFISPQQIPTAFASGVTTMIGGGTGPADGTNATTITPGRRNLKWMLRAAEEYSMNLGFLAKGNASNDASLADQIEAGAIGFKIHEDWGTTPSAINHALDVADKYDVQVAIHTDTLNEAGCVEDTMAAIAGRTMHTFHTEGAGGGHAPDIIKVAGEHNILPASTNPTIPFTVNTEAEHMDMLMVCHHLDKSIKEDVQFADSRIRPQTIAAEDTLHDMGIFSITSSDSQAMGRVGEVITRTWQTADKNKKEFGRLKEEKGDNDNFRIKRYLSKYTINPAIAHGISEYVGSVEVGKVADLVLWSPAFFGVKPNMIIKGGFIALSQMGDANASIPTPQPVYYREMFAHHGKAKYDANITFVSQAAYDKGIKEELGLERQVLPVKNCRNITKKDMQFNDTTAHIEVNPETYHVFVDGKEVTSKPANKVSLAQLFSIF

[2] = molecular target: Urease subunit alpha/Urease subunit beta (Helicobacter pylori (strain ATCC 700392 / 26695) (Campylobacterpylori), UniProt P69996); assay: Inhibition of Helicobacter pylori urease assessed as ammonia production preincubated for 3 hrs measured by indophenol method
Chain of Urease subunit alpha/Urease subunit beta (P69996 whole entry): as the sequence (P69996 whole entry, looked up) above
Chain of Urease subunit alpha/Urease subunit beta (P14916 whole entry, further chain): as the sequence (P14916 whole entry, looked up) above
Method in brief: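 Enzyme came from H. pylori broth cultures (2.0 × 10⁸ CFU/mL), which were pelleted at 5000 g and 4 °C, washed twice in PBS at pH 7.4, and stored at −80 °C. Urease and test compound were pre-incubated for 3 h at room temperature. Ammonia production was then quantified by the Weatherburn indophenol method.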

SMILES | inhibition [1] | IC50 [2]
O=C1C=C(NCCNc2ccccc2)C(=O)C=C1NCCNc1ccccc1 | inactive | –
O=C1C=C(NC2CC2)C(=O)C=C1NC1CC1 | inactive | –
CC(C)NC1=CC(=O)C(NC(C)C)=CC1=O | inactive | –
O=C1C=C(NCCN2CCOCC2)C(=O)C=C1NCCN1CCOCC1 | 81.6% | 27.3 µM
CC(=O)NO [ACETOHYDROXAMIC ACID] | 85.2% | 46.3 µM
O=C1C=C(NC2CCCC2)C(=O)C=C1NC1CCCC1 | 68.8% | 35.4 µM
O=C1C=C(NC2CCCCC2)C(=O)C=C1NC1CCCCC1 | 62.7% | 41.5 µM
